Experimental data as given in ChEMBL document CHEMBL1240337, “Identification of proteases that regulate erythrocyte rupture by the malaria parasite Plasmodium falciparum” (Nat Chem Biol, 2008).
The source made the active and inactive calls. The calls are words filed in the database; no cut-off is given here.

Assays:
[1] = test system: Plasmodium falciparum; test: Antiplasmodial activity against Plasmodium falciparum infected in human erythrocytes assessed as effect on parasite morphology by Giemsa staining; format: functional, organism-based
Procedure, shortened: (§1)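 Giemsa-stained thin blood films were read from schizonts exposed at 36 h post invasion to 10 µM inhibitor, to assess rupture and morphology.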

[2] = Cytotoxicity against african green monkey BSC1 cells after 24 hrs by celltiter glo assay; format: cell-based; conditions: chlorocebus aethiops, bsc-1, 24 h
Procedure, shortened: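 BSC-1 African green monkey kidney epithelial cells exposed to compounds; viability read by CellTiter-Glo luminescence.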

[3] = target: T1, Preprocathepsin c, putative (Plasmodium falciparum 3D7) (UniProt Q8I0V1); test: Inhibition of Plasmodium falciparum 3D7 PFL2290w by fluorescence spectrophotometry
T1 sequence (whole entry): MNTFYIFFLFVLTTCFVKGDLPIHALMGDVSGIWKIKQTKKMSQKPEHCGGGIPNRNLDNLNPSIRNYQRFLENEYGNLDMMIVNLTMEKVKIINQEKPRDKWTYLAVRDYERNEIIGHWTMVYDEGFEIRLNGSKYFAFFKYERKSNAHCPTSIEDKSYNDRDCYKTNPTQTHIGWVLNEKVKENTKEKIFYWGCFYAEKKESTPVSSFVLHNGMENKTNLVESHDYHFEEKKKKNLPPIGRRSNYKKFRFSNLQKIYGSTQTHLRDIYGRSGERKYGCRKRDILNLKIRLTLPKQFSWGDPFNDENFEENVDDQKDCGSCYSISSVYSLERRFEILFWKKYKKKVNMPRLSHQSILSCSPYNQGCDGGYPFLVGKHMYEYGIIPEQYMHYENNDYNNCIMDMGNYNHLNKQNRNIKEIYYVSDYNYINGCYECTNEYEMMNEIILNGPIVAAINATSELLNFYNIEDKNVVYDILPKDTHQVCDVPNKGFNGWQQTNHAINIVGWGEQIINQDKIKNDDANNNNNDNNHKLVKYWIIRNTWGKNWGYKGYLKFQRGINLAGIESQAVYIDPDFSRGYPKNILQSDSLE

[4] = target: T2, Cysteine proteinase falcipain-1 (Plasmodium falciparum 3D7) (UniProt Q8I6V0); test: Inhibition of Plasmodium falciparum 3D7 falcipain-1 by fluorescence spectrophotometry
T2 sequence (whole entry): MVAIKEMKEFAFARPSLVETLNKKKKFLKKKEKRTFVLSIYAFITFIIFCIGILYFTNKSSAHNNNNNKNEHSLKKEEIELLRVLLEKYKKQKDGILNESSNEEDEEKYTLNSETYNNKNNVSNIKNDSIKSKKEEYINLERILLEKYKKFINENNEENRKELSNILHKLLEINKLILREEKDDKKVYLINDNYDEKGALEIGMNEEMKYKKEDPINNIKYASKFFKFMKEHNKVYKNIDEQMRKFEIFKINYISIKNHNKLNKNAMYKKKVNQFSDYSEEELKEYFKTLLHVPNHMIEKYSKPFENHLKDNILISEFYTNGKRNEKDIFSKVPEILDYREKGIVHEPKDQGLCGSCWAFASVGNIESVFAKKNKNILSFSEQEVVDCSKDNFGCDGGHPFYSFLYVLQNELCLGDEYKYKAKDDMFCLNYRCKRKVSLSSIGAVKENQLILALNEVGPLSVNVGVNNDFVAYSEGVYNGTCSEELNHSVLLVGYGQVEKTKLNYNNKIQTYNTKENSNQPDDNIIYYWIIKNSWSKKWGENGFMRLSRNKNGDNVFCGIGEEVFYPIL

[5] = test system: Plasmodium falciparum; test: Antiplasmodial activity against Plasmodium falciparum schizont infected in human erythrocytes assessed as inhibition of ring-stage parasite growth at 1 to 50 uM after 24 by propidium iodide staining-based FACS analysis; format: functional, organism-based
[6] = target: T3, Probable cathepsin C (Plasmodium falciparum 3D7) (UniProt Q8IIJ9); test: Inhibition of Plasmodium falciparum 3D7 cathepsin C by fluorescence spectrophotometry
T3 sequence (whole entry): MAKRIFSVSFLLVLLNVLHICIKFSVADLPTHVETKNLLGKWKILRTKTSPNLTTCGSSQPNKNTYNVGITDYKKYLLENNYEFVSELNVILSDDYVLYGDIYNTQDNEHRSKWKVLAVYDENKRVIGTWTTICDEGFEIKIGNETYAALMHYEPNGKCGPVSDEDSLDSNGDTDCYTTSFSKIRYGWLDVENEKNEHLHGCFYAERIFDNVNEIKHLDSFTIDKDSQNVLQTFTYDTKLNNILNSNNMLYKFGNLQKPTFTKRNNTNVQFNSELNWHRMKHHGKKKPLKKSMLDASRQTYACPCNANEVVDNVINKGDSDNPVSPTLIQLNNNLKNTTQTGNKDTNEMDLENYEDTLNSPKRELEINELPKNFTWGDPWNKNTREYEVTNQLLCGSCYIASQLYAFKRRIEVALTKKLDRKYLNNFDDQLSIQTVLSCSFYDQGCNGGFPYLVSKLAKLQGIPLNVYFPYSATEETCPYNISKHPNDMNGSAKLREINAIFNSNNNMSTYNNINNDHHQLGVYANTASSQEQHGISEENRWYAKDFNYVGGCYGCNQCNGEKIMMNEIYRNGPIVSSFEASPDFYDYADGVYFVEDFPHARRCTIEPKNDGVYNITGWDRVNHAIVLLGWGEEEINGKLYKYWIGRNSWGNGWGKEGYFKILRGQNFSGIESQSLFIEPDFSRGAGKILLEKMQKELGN

[7] = test system: Plasmodium falciparum; test: Antiplasmodial activity against Plasmodium falciparum infected in human erythrocytes assessed as blockade of parasite-mediated rupture of erythrocytes by Giemsa staining; format: functional, organism-based; procedure, shortened: as §1

Row | inhibition [3] | inhibition [4] | inhibition [6] | SMILES | Activity [1] | Activity [2] | inhibition [5] | Activity [7]
1 | inactive | Active | Active | CCC[C@H](N)C(=O)N[C@H](/C=C/S(=O)(=O)c1ccccc1)CCc1ccccc1 | inactive | Non-toxic | Active | Active
2 | inactive | Active | Active | C[C@H](N)C(=O)N[C@H](/C=C/S(=O)(=O)c1ccccc1)CCc1ccccc1 | inactive | Non-toxic | Active | Active
